Screening data: PubChem BioAssay, several laboratories
Only some compounds are listed: those with a hit (about 12% of all), similar ones and a draw of the others.
L major viab – inhibitors of Leishmania major promastigote growth; Leishmania major promastigotes, resazurin fluorescence viability; inhibition, % at 10 µM; 200,000 compounds, 9% hits; in the data active = inhibition above about 50%;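 note: promastigotes grown with compound for 44 hours at 28 °C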
Cl transport mod – modulates chloride dependent transport by human KCC2; Q9H2X9; KCC2 cells, thallium flux FluoZin-2 fluorescence; B-score of Tl+ flux slope (higher = more flux/activation; lower = inhibition) at 10 µM; 190,000 compounds, 2.2% hits; AID 1456;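 active = thallium flux slope and its plate-corrected score both differing from the plate sample mean at a set confidence after two filtering rounds, in either direction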;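 note: slope of fluorescence scaled to starting intensity during 10 to 20 s after thallium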
Target sequence (Q9H2X9 whole entry, looked up): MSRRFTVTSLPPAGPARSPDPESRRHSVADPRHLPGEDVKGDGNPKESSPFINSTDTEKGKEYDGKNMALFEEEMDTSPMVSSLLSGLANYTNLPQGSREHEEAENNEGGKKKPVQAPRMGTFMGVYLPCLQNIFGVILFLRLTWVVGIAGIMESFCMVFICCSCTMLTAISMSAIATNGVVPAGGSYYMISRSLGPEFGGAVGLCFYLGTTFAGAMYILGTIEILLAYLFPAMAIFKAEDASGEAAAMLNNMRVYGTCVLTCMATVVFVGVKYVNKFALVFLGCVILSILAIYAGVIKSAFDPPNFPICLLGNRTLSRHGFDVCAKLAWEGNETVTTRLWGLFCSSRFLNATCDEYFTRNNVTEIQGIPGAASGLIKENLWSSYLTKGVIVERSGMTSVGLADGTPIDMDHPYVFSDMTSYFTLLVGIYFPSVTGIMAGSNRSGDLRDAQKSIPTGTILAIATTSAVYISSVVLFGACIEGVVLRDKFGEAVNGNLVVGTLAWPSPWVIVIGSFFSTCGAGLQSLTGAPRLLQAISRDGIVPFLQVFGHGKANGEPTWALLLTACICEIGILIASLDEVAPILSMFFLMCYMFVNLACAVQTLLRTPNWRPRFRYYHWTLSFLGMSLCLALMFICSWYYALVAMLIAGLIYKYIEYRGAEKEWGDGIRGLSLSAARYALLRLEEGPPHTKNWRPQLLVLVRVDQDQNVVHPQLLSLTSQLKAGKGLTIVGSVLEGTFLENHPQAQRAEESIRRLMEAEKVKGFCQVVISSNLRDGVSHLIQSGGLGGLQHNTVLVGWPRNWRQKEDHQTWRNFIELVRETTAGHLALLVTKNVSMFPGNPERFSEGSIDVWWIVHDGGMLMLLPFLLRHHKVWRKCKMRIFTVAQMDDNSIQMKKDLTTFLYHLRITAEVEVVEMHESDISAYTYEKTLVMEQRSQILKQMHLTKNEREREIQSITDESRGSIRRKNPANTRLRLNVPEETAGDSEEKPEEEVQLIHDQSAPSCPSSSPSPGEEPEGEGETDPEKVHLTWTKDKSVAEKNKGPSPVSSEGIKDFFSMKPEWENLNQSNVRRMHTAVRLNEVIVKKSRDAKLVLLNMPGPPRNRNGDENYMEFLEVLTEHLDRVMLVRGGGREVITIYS
Diaphorase act – diaphorase activation or chemical reduction counter-screen. 190,000 compounds, 0.005% hits. AID 1229. Diaphorase/resazurin coupled assay, resorufin fluorescence, 16 min; hits give high values; 1 = vehicle wells, 0 = NADH-free wells. activation factor at 20 µM;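 active = diaphorase activity raised at least twofold by the compound at 20 µM; inactive = activation factor below 2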
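Material: Clostridium kluyveri diaphorase, purified enzyme; Quantity: enzyme 0.07 U/mL final; Medium: HEPES pH 7.4 buffer with MgCl2 and Tween 20; Dosing: single compound dose of 20 µM, 1% DMSO final; Schedule: 16 min reaction at room temperature; Measured by: red resorufin fluorescence at 544/590 nm excitation/emission.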
Diaphorase inh – inhibits diaphorase or chemically oxidizes, flagging diaphorase assay artifacts; diaphorase resazurin-to-resorufin fluorescence, NADH, 16 min; bacterial (C. kluyveri) enzyme, not human; inhibition, % at 20 µM; 190,000 compounds, 0.69% hits;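 active = primary screen inhibition at 20 µM above a set limit, cut at about 50% in these data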;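 note: plate controls were DMSO with full reaction for no effect and wells lacking NADH for full effect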
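material = Clostridium kluyveri diaphorase enzyme | amount = 0.14 U/mL diaphorase, enzyme working solution | schedule = incubation 16 min, room temperature | detection = fluorescence of resorufin formed from resazurin, Ex 544/Em 590 nm | benchmarks = positive control minus NADH, DMSO neutral control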
WT yeast gro inh – growth inhibition of WT yeast, mitochondrial fusion screen; mitochondrial fusion phenotypic screen, WT strain; inhibition, % at 10 µM; 190,000 compounds, 2.1% hits; AID 1362; in the data active = inhibition above about 58%; tested in S. cerevisiae
ROMK primary – modulators of human ROMK potassium channel. B-score at 10 µM. 130,000 compounds, 2% hits. P48048. Tet-inducible ROMK, thallium flux fluorescence; actives lie on both sides;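 active = signal ratio slope over the read window, or its plate-corrected B-score, at least 3 SD from the plate mean, either direction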;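 note: B-score of the F/F0 ratio slope over 7 to 12 s after thallium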
The depositor's hits bear a star.

`CC(C)NS(=O)(=O)c1ccc(OCC(=O)N2CCN(Cc3ccccc3)CC2)cc1` gave L major viab 6, Cl transport mod -1.4 and ROMK primary 0.75.
`CCN(CC)P(c1n(C)cc[n+]1C)N(CC)CC` gave L major viab 3, Cl transport mod -0.33, Diaphorase act 1, Diaphorase inh 0, WT yeast gro inh -5 and ROMK primary 0.29.
Screening C#CCN1CCN(c2cccc(C(F)(F)F)c2)CC1 returned L major viab 2, Cl transport mod -0.076, Diaphorase act 1.2, Diaphorase inh -18, WT yeast gro inh 3 and ROMK primary 0.21.
`Cc1oc(-c2ccccc2)nc1CN1C(=O)C(C)N=C(c2ccccc2F)c2cc(Cl)ccc21` (stereo unspecified) gave L major viab 94*, Cl transport mod -0.64, Diaphorase act 0.7, Diaphorase inh 26, WT yeast gro inh 80* and ROMK primary -1.5.
For CC(C)C12CN3CCN(CC(C3)C1O)C2 (stereo unspecified) the results were L major viab 3, Diaphorase act 1, Diaphorase inh 2, WT yeast gro inh 59* and ROMK primary 0.089.
CCCCn1c(N)c(C(=O)OCC2CCCO2)c2nc3ccccc3nc21 (stereo unspecified) was read as L major viab 100*, Cl transport mod -0.036, Diaphorase act 0.9, Diaphorase inh 14 and WT yeast gro inh 5.
CNC(C)Cc1ccccc1Sc1ccc(O)cc1 (stereo unspecified) was read as L major viab 100*, Cl transport mod 0.046, Diaphorase act 0.9, Diaphorase inh 7 and WT yeast gro inh -12.
`CC(C)OCCCNC(=O)c1c(N)n(CC2CCCO2)c2nc3ccccc3nc12` (stereo unspecified) gave L major viab 13, Cl transport mod 0.43, Diaphorase act 0.8, Diaphorase inh 18 and WT yeast gro inh 3.
CCCCn1c(NC(=O)c2ccco2)c(C(=O)OCC)c2nc3ccccc3nc21 was read as L major viab 76*, Cl transport mod -0.76, Diaphorase act 0.3, Diaphorase inh 66* and WT yeast gro inh -21.
CC(C)c1ccc(N=Nc2c(O)[nH]c(=O)[nH]c2=O)cc1 was read as Cl transport mod 0.11.
CC(=O)c1cccc(NC2=NCC(C)S2)c1 (stereo unspecified) was read as L major viab -4, Diaphorase act 1, Diaphorase inh 1 and WT yeast gro inh 7.
For CC(C)N1CCN(c2ccc(O)cc2)CC1 the results were L major viab 56*, Cl transport mod 0.74, Diaphorase act 0.5, Diaphorase inh 50 and WT yeast gro inh -7.
COc1ccc(C2SCC(=O)Nc3c2c(C)nn3-c2ccccc2)cc1 (stereo unspecified) was read as L major viab 100*, Cl transport mod 0.3, Diaphorase act 0.9, Diaphorase inh 12, WT yeast gro inh 10 and ROMK primary 0.32.
CCOC(=O)C1=C(N)Oc2cc(C)oc(=O)c2C12C(=O)N1c3c(cc(OC)cc32)C(C)=CC1(C)C (stereo unspecified) was read as L major viab -1, Cl transport mod 0.34, Diaphorase act 0.8, Diaphorase inh 19 and WT yeast gro inh 2.
For CCCCn1c(N)c(C(=O)OCCOC)c2nc3ccccc3nc21 the results were Cl transport mod -2.8.
For CC(=O)OC1N=C(c2ccccc2)c2cc(Br)ccc2NC1=O (stereo unspecified) the results were L major viab 85*, Cl transport mod 0.6, Diaphorase act 0.9, Diaphorase inh 6 and WT yeast gro inh 0.
Brc1ccc(C2N3CCCN23)cc1 (stereo unspecified) was read as L major viab -9, Cl transport mod 0.32, Diaphorase act 0.9, Diaphorase inh 6, WT yeast gro inh -6 and ROMK primary 0.94.
For CN1C(=O)C(=Cc2ccccc2OCc2ccccc2Cl)C(=O)N(C)C1=O the results were L major viab 66*, Cl transport mod -0.32, Diaphorase act 0.8, Diaphorase inh 18 and WT yeast gro inh -22.
For CCOP(=O)(C(NC(=O)c1ccccc1Cl)=C(Cl)Cl)c1ccccc1 (stereo unspecified) the results were L major viab 1, Cl transport mod 0.64, Diaphorase act 0.9, Diaphorase inh 9, WT yeast gro inh -12 and ROMK primary -0.64.
`CC(C)CCn1c(N)c(C(=O)OCC2CCCO2)c2nc3ccccc3nc21` (stereo unspecified) gave L major viab 54*, Cl transport mod -1.3, Diaphorase act 0.8, Diaphorase inh 16 and WT yeast gro inh 10.
For CC1(C)N=C(c2ccccc2)[C@@H]2C(c3ccc([N+](=O)[O-])cc3)N21 (stereo partly specified) the results were L major viab -3, Cl transport mod -0.38, Diaphorase act 0.9, Diaphorase inh 8 and WT yeast gro inh -8.
Screening CN1C(=O)C(=Cc2ccccc2OCCOc2ccc([N+](=O)[O-])cc2)C(=O)N(C)C1=O returned L major viab 78*, Cl transport mod -2.6, Diaphorase act 1, Diaphorase inh -3, WT yeast gro inh 6 and ROMK primary 1.2.
Screening CN1C(=O)C(=Cc2ccccc2OCc2ccc(C(=O)O)cc2)C(=O)N(C)C1=O returned L major viab -9, Cl transport mod -0.029, Diaphorase act 1, Diaphorase inh 4, WT yeast gro inh -16 and ROMK primary 1.1.
`c1ccc(C(OCCN2CCNCC2)c2ccccc2)cc1` gave L major viab 100*, Cl transport mod 0.22, Diaphorase act 1 and Diaphorase inh -1.
CC(=O)Nc1ccc(C(c2c(O)c3ccccc3oc2=O)c2c(C)n(C)n(-c3ccccc3)c2=O)cc1 (stereo unspecified) was read as L major viab -12, Cl transport mod -0.33, Diaphorase act 1.1, Diaphorase inh -6, WT yeast gro inh -20 and ROMK primary 0.25.
For O=C1NC(=O)C(=Cc2ccccc2OCCOc2ccc([N+](=O)[O-])cc2)C(=O)N1 the results were L major viab 64*, Diaphorase act 0.9, Diaphorase inh 8, WT yeast gro inh 21 and ROMK primary 2.3.
CC1(C)CC(CCNCc2ccc3c(c2)OCO3)(Cc2ccccc2)CCO1 (stereo unspecified) was read as L major viab 89*, Cl transport mod 0.98, WT yeast gro inh 16 and ROMK primary -2.2.
